Assay results: ChEMBL document CHEMBL2390881, “Identification of M. tuberculosis thioredoxin reductase inhibitors based on high-throughput docking using constraints” (J Med Chem, 2013)

Tests used:
[1] = molecular target: T1, Thioredoxin reductase (Mycobacterium tuberculosis) (UniProt P9WHH1); assay: Inhibition of Mycobacterium tuberculosis TrxR at 5 uM after 10 mins by microplate reader analysis
T1 sequence (whole entry): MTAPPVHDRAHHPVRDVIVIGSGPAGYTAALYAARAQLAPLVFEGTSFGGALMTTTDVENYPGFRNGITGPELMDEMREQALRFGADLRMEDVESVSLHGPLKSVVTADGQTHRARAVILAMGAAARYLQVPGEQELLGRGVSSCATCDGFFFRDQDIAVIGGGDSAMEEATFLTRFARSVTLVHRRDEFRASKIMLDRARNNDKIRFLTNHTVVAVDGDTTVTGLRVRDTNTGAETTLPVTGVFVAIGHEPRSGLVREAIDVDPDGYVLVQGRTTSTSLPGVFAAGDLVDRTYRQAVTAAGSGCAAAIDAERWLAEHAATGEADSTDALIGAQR
Procedure, shortened: (§1)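 MtTrxR, MtTrxB and MtTPx from M. tuberculosis, expressed in E. coli. Enzyme preincubated 10 min at 25 °C with 10 μM MtTrxB, 5 μM MtTPx, 225 μM NADPH and 0.06-45 μM compound in 50 mM HEPES pH 7.4, 1 mM EDTA. Started with 73 μM t-butylhydroperoxide. Initial NADPH oxidation rate read at 340 nm, 25 °C. Triplicates, outliers removed. IC50 by four-parameter fit, mean of ≥3 assays.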

[2] = molecular target: T1, Thioredoxin reductase (Mycobacterium tuberculosis); assay: Inhibition of Mycobacterium tuberculosis TrxR at 45 uM after 10 mins by microplate reader analysis; procedure, shortened: as §1
[3] = molecular target: Thioredoxin reductase (Homo sapiens) (UniProt Q16881+Q9NNW7+Q86VQ6); assay: Inhibition of human TrxR at 100 uM by spectrophotometry; format: protein assay
Procedure, shortened: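 Human placenta TrxR1 (2.8 nM final) with 200 μM NADPH in 100 mM potassium phosphate, 2 mM EDTA, pH 7.4. Inhibitor added up to 100 μM final, then reaction started with 3 mM DTNB. Absorbance followed at 412 nm at 25 °C against inhibitor-free control. At least three independent experiments; apparent activation scored as no inhibition.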

[4] = molecular target: T1, Thioredoxin reductase (Mycobacterium tuberculosis); assay: Inhibition of Mycobacterium tuberculosis TrxR at 1.67 uM after 10 mins by microplate reader analysis; procedure, shortened: as §1
[5] = molecular target: T1, Thioredoxin reductase (Mycobacterium tuberculosis); assay: Inhibition of Mycobacterium tuberculosis TrxR at 15 uM after 10 mins by microplate reader analysis; procedure, shortened: as §1
Thioredoxin reductase = molecular target: T2, Thioredoxin reductase (Mycobacterium tuberculosis, UniProt P9WHH1); assay: Inhibition of Mycobacterium tuberculosis TrxR after 10 mins by microplate reader analysis; procedure, shortened: as §1
T2 sequence (P9WHH1 whole entry): T1 sequence (whole entry)

[6] = Selectivity index, ratio of IC50 for human TrxR to IC50 for Mycobacterium tuberculosis TrxR
Procedure, shortened: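 Estimated from HsTrxR inhibition at 100 μM (DTNB assay) and the MtTrxR IC50, assuming that ≤10% HsTrxR inhibition at 100 μM reflects an IC50 of >300 μM.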

SMILES | inhibition [1] | inhibition [2] | inhibition [3] | inhibition [4] | inhibition [5] | IC50 (Thioredoxin reductase) | Ratio IC50 [6]
c1ccc2sc(CNc3ccc(N4CCCCC4)cc3)nc2c1 | 39.7% | 67% | 17.1% | 24% | 44.4% | 15.8 µM | > 10
CC(c1c[nH]nc1-c1ccccc1)N1CCC(CCC(=O)Nc2ccccc2)CC1 (stereo not given) | 38% | 29.8% | 0% | 29.7% | 34.3% | 15 µM | > 20
O=C(CCCCc1ccccc1)Nc1ccc(N2CCC(NCCn3cccn3)CC2)cc1 | 14.7% | 24% | – | 12.3% | 17.5% | – | –
COc1ccc2nc(C)cc(Nc3ccc(O)cc3)c2c1 | 36% | 68% | 31.6% | 25.6% | 51.6% | 12.5 µM | > 8
Nc1ccc(N2CCCCC2)cc1 | 17% | 55% | 0% | 9.5% | 35.7% | 33.4 µM | > 10
O=C(Nc1ccc(N2CCC(NCCOc3cccnc3)CC2)cc1)c1cnccn1 | 12% | – | – | 5% | 16.3% | – | –
CSCCNC1CCN(c2ccc(NC(=O)CCCCc3ccccc3)cc2)CC1 | 29.7% | 28% | 0% | 27% | 33.7% | 100 µM | > 3
NC1=C(c2nc(-c3ccccc3)cs2)C(=O)CN1c1ccc(S(N)(=O)=O)cc1 | 9.9% | 25% | 0% | 8.4% | 12.8% | 200 µM | > 2
Nc1nc(-c2cc3ccc(O)cc3oc2=O)cs1 | 17.3% | 36.4% | 0% | 10.6% | 19.7% | 100 µM | > 3
O=C(COc1ccccc1)Nc1ccc(N2CCC(NCc3cccc(-n4cccn4)c3)CC2)cc1 | 16.9% | 22.1% | – | 11.2% | 18.2% | – | –
Fc1cccc(Cl)c1CNc1ccc(N2CCCCC2)cc1 | 41.7% | 58.7% | 4.6% | 30% | 51.7% | 15.3 µM | > 10
O=C(O)[C@H](Cc1cc2ccccc2[nH]1)NCc1c[nH]c2ccccc12 | 31.7% | 31% | 10.4% | 26.7% | 43.3% | 30 µM | > 10
C=CCc1cccc(/C=N/NC(=O)CCC2C(=O)NN=C2C)c1O (stereo not given) | 31% | 26% | 0% | 31.7% | 31.7% | – | > 10
